According to ChEMBL document CHEMBL2440020, “Design, Synthesis, and Anti-leukemic Activity of Stereochemically Defined Constrained Analogs of FTY720 (Gilenya)” (ACS Med Chem Lett, 2013):
Calls of active or inactive are those of the source. The rule behind the calls is not given here.

Assays:
Type in all cases: functional, cell-based
[1] = system: SUP-B15; assay: Cytotoxicity against Ph-positive human SUP-B15 cells at 0.1 to 10 uM after 72 hrs by vital dye exclusion/flow cytometric analysis
[2] = Downregulation of 4F2hc surface expression in Ph-positive human SUP-B15 cells at 10 uM after 72 hrs by vital dye exclusion/flow cytometric analysis
[3] = system: DU-145; assay: Cytotoxicity against human DU145 cells after 72 hrs by vital dye exclusion/flow cytometric analysis; details: DU-145, 72 h
Method in brief: (§1)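 Viability of human leukaemia and prostate cancer lines, and of murine bone marrow cells expressing BCR-Abl p190, was scored by vital dye exclusion and flow cytometry after 72 h of exposure. IC50 values are given as means with SEM and were compared with the reference control by two-tailed t-test.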

[4] = Cytotoxicity against Ph-positive human SUP-B15 cells after 72 hrs by vital dye exclusion/flow cytometric analysis; details: SUP-B15, 72 h; method in brief: as §1
[5] = system: BV-173; assay: Cytotoxicity against Ph-positive human BV173 cells after 72 hrs by vital dye exclusion/flow cytometric analysis; details: BV-173, 72 h; method in brief: as §1
[6] = system: CCRF-CEM; assay: Cytotoxicity against Ph-negative human CCRF-CEM cells after 72 hrs by vital dye exclusion/flow cytometric analysis; method in brief: as §1
[7] = system: PC-3; assay: Cytotoxicity against human PC3 cells after 72 hrs by vital dye exclusion/flow cytometric analysis; details: PC-3, 72 h; method in brief: as §1
[8] = system: NALM-6; assay: Cytotoxicity against Ph-negative human NALM6 cells after 72 hrs by vital dye exclusion/flow cytometric analysis; details: NALM-6, 72 h; method in brief: as §1
[9] = Cytotoxicity against Ph-negative human BLIN-1 cells after 72 hrs by vital dye exclusion/flow cytometric analysis; method in brief: as §1
[10] = Cytotoxicity against BCR-ABL fusion protein 190 expressing mouse bone marrow cells after 72 hrs by vital dye exclusion/flow cytometric analysis; details: Bone marrow cell; method in brief: as §1

Compound | Activity [1] | Activity [2] | IC50 [3] [µM] | IC50 [4] [µM] | IC50 [5] [µM] | IC50 [6] [µM] | IC50 [7] [µM] | IC50 [8] [µM] | IC50 [9] [µM] | IC50 [10] [µM]
CCCCCCCCc1ccc(CO[C@@H]2CN[C@@H](C)C2)cc1 | Active | Active |  |  |  |  |  |  |  | 
CCCCCCCCc1ccc(CO[C@H]2CN[C@H](CO)C2)cc1 |  |  | 10.8 | 7.7 | 10.4 | 11 | 14.3 | 15 | 7.5 | 5.7
CCCCCCCCc1ccc(CO[C@H]2CN[C@H](C)C2)cc1 | Active | Active |  |  |  |  |  |  |  | 
CCCCCCCCc1ccc(CO[C@@H]2CCNC2)cc1 | Active | Active |  |  |  |  |  |  |  | 
CCCCCCCCc1ccc(CO[C@@H]2CCN[C@H]2CO)cc1 | inactive |  |  |  |  |  |  |  |  | 
CCCCCCCCc1ccc(CO[C@@H]2CN[C@@H](CO)C2)cc1 |  |  | 15.1 | 2 | 3.8 | 8.2 | 13.5 | 13.5 | 6.9 | 0.5
CCCCCCCCc1ccc(CCC(N)(CO)CO)cc1 [FINGOLIMOD] |  |  | 6.5 | 6.8 | 6.3 | 6.8 | 9.8 | 9.6 | 5.5 | 3.3
CCCCCCCCc1ccc(CO[C@H]2CCNC2)cc1 | Active | Active |  |  |  |  |  |  |  | 
CCCCCCCCc1ccc(CO[C@@H]2CN[C@H](CO)C2)cc1 |  |  |  | 16.7 | 13.8 | 11.6 |  |  |  | 8.4
CCCCCCCCc1ccc(CO[C@@H]2CN[C@@H](COC)C2)cc1 | Active | Active |  |  |  |  |  |  |  | 
CCCCCCCCc1ccc(CO[C@H]2CN[C@@H](CO)C2)cc1 |  |  |  | 8.3 | 9.7 | 8.1 |  |  |  | 4
